Experimental data pooled from the literature.
Protocols differ between the studies behind these lines.
Cell line: MDA-MB-231
Read-out: cell growth or viability

`O=C(C=Cc1ccccc1)Nc1cc(-c2ccnc(N3CCOCC3)c2)ccn1` gave an IC50 of 72.9 nM (MTT; 72 h).
With `C=CCNC(=S)NNC(=O)COc1ccc2c(C)c(CC)c(=O)oc2c1C` the viability was 3% (MTT; 500 µg/mL).
`COc1ccc(COC[C@@](O)(CNCc2ccccc2)[C@@H]2CC[C@@H](C)C[C@H]2OCc2ccc(OC)cc2)cc1` gave an inhibition of 101% (MTT; 30 µM; 72 h).
`O=C(C=Cc1ccc(F)cc1)Nc1cc(-c2ccnc(N3CCC(O)CC3)c2)ccn1` gave an inhibition of 72.3% (MTT; 5 µM).
The inhibition of `C[C@@H]1CC[C@@H]([C@@](O)(CNCc2ccccc2)COCc2ccccc2)[C@H](OCc2ccccc2)C1` is reported as 97% (MTT; 30 µM; 72 h).
With `COc1cc2c3c(n(CCCN4CCOCC4)c(=O)c2cc1OC)-c1nc2c(cc1C3=O)OCO2` the IC50 was over 2000 nM (MTS; 72 h).
`C#Cc1nc(C2=C(C)C(O)CC2)cs1` (centres unmarked) has a CC50 of 3200 nM.
The inhibition of `COc1ccc(COC[C@@](O)(CNCc2ccc(F)cc2)[C@@H]2CC[C@@H](C)C[C@H]2OCc2ccc(OC)cc2)cc1` is reported as 91.7% (MTT; 10 µM; 72 h).
`O=C(C=Cc1ccccc1)Nc1cccc(-c2ccnc(N3CCC(O)CC3)c2)c1` has an inhibition of 61.6% (MTT; 5 µM).
For `COc1ccc(CNC[C@](O)(COCc2ccc(F)cc2)[C@@H]2CC[C@@H](C)C[C@H]2OCc2ccc(F)cc2)cc1`, the inhibition was 99.4% (MTT; 30 µM; 72 h).
The viability of `CCc1c(C)c2ccc(OCC=Cc3ccccc3)c(C)c2oc1=O` is reported as 13% (MTT; 500 µg/mL).
`O=C(O)c1ccccc1Nc1cccc(C(F)(F)F)c1` has a GI50 of over 30000 nM (SRB; 48 h).
With `Cc1c(Cc2ccccc2)c(=O)oc2c(C)c(OCC(=O)NN=Cc3ccc(Cl)cc3)ccc12` the viability was 47.1% (MTT; 62.5 µg/mL).
`O=[N+]([O-])c1ccc2c(c1)S(=O)(=O)C=C2` has an IC50 of 1300 nM (ATP luminescence; 72 h).
`CCc1c(C)c2ccc(OCc3nnc(S)n3N)c(C)c2oc1=O` has a viability of 94.3% (MTT; 31.25 µg/mL).
The inhibition of `C[C@@H]1CC[C@@H]([C@](C)(O)CNCc2ccccc2)[C@H](OCc2ccccc2)C1` is reported as 78.9% (MTT; 30 µM; 72 h).
`Cc1c(Cc2ccccc2)c(=O)oc2c(C)c(OCC(=O)NN=Cc3ccc([N+](=O)[O-])cc3)ccc12` has a viability of 23.7% (MTT; 125 µg/mL).
The inhibition of `Cc1cccc(/C=C/C(=O)Nc2cccc(-c3ccnc(N4CCC(O)CC4)c3)c2)c1` is reported as 63.5% (MTT; 5 µM).
With `CC(=NNC(=O)COc1ccc2c(C)c(Cc3ccccc3)c(=O)oc2c1C)c1ccc(Br)cc1` the viability was 19.9% (MTT; 500 µg/mL).
`C[C@@H]1CC[C@@H]([C@](C)(O)CNCc2ccccc2F)[C@H](OCc2ccccc2)C1` has an inhibition of 44.1% (MTT; 30 µM; 72 h).
